Data reported in publication PMC9303693 (Journal of Clinical Pharmacology, 2022).
Like-named read-outs stand apart in the source and are kept apart here. Marks after values point to notes of the source that are not given here.

What was measured:
[1] = Urinary excretion and renal clearance after a single 50-mg dose; type: in vivo, human; conditions: for CL renal: human, urine, oral, 50 mg, mean renal clearance
Outline: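 In study 2, a single oral 50-mg capsule was taken with ≈240 mL water after an overnight fast. Urine was collected predose, 0–4 h and 4–24 h post-dose and pooled per interval for each subject. Analytes were quantified by validated LC-MS/MS with deuterated internal standards over a nominal urine range of 5 to 5000 ng/mL.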

[2] = type: in vivo, human; conditions: for CL/F / Vd/F: acalabrutinib; for CL/F / Vd/F / half-life: arithmetic mean (SD); for AUC: AUC0‐inf; for Vd/F: Vz/F; for half-life: t1/2, total plasma acalabrutinib; for Tmax: median (minimum, maximum)
Safety evaluation = type: in vivo, human; conditions: for Number (%) of subjects with TEAEs: single oral 50-mg dose
Outline: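 After an overnight fast, subjects took a single oral 50-mg dose as capsules with ≈240 mL water on day 1. AEs were collected until follow-up contact 14 days post-dose. Safety monitoring covered concomitant medications, serial hematology, serum chemistry and urinalysis, vital signs, 12-lead ECGs and physical examinations. Findings were summarized descriptively.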

[3] = In vitro protein binding in human plasma; type: in vitro ADME; conditions: human, plasma
human plasma = test: In vitro protein binding in human plasma; type: in vitro ADME; conditions: in humans (plasma)
[4] = Earlier clinical studies of acalabrutinib; type: in vivo, human; conditions: 400-mg vs 50-mg dose, healthy subjects (data on file)
human serum albumin = human serum albumin (Homo sapiens, UniProt P02768); test: In vitro protein binding in human serum albumin solution; type: in vitro ADME
Sequence of human serum albumin (P02768 25-609): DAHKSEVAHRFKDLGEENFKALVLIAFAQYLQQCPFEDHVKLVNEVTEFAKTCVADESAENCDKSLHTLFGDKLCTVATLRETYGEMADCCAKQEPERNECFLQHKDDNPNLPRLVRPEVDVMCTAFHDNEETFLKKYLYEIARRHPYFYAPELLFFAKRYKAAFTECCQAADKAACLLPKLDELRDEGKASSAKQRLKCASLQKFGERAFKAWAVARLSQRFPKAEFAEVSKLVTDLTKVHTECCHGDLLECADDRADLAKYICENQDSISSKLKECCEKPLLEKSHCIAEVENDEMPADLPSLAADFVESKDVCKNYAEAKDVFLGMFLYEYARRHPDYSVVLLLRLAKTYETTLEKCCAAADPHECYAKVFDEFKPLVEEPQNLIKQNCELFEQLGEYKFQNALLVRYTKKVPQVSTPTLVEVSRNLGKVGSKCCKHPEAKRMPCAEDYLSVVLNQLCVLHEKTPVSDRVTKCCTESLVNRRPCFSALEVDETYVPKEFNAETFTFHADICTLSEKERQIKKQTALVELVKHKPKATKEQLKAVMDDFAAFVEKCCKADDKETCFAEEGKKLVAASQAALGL

[5] = In vitro protein binding in α1-acid glycoprotein solution; type: in vitro ADME; conditions: human
[6] = cited from earlier work
[7] = acalabrutinib, matched normal hepatic function subjects
[8] = acalabrutinib, subjects with severe hepatic impairment
[9] = both, human, plasma, po, 50 mg, single oral 50-mg dose, Control (n = 13)
[10] = both, human, plasma, po, 50 mg, single oral 50-mg dose, Mild (n = 6)
[11] = both, human, plasma, po, 50 mg, single oral 50-mg dose, Moderate (n = 6)
[12] = human, plasma, po, 50 mg, single oral 50-mg dose, Severe (n = 8)
[13] = plasma acalabrutinib, Mild vs normal hepatic function (reference)
[14] = plasma acalabrutinib, Moderate vs normal hepatic function (reference)
[15] = plasma acalabrutinib, Severe vs normal hepatic function (reference)
[16] = severe hepatic impairment, study 2
[17] = healthy subjects (n = 17), relative to no pretreatment
[18] = healthy subjects, single 400-mg dose

CC#CC(=O)N1CCC[C@H]1c1nc(-c2ccc(C(=O)Nc3ccccn3)cc2)c2c(N)nccn12 [Acalabrutinib]
renal clearance as share of the systemic clearance [1, 7]: ≈ 0.5%
renal clearance as share of the apparent systemic clearance [1, 8]: ≈ 1.7%
CL renal [1, 7]: 21.2 mL/min
CL renal [1, 8]: 12.9 mL/min
share of the 50‐mg oral dose excreted in urine ([1]; matched normal hepatic function subjects, 24-hour urine collection interval): ≈ 0.6%
share of the 50‐mg oral dose excreted in urine ([1]; subjects with severe hepatic impairment): approximately 1.8%
CL/F ([2]; single oral 50-mg dose, Control (n = 13)): 218.1 ± 103.1 ^a L/h
CL/F ([2]; single oral 50-mg dose, Mild (n = 6)): 156.6 ± 91.1 L/h
CL/F ([2]; single oral 50-mg dose, Moderate (n = 6)): 280.8 ± 372.7 L/h
CL/F ([2]; single oral 50-mg dose, Severe (n = 8)): 48.7 ± 30.7 L/h
CL/F ([2]; single oral 50-mg dose, Severe (n = 8), listed as acalabrutinib): 48.7 L/h
AUC ([2]; both, human, plasma, oral, 50 mg, LS Mean, plasma acalabrutinib, ANOVA, exponentiated LSM, Control, n 13): 250 ng·h/mL
AUC ([2]; both, human, plasma, oral, 50 mg, LS Mean, plasma acalabrutinib, ANOVA, exponentiated LSM, Mild, n 6): 366 ng·h/mL
AUC ([2]; both, human, plasma, oral, 50 mg, LS Mean, plasma acalabrutinib, ANOVA, exponentiated LSM, Moderate, n 6): 326 ng·h/mL
Cmax ([2]; both, human, plasma, oral, 50 mg, Cmax, LS Mean, plasma acalabrutinib, ANOVA, exponentiated LSM, Control, n 14): 152 ng/mL
Cmax ([2]; both, human, plasma, oral, 50 mg, Cmax, LS Mean, plasma acalabrutinib, ANOVA, exponentiated LSM, Mild, n 6): 292 ng/mL
Cmax ([2]; both, human, plasma, oral, 50 mg, Cmax, LS Mean, plasma acalabrutinib, ANOVA, exponentiated LSM, Moderate, n 6): 156 ng/mL
AUC ([2]; both, human, plasma, po, 50 mg, total plasma acalabrutinib, single oral 50-mg dose, Control (n = 13), geometric mean (geometric CV%)): 250 ng·h/mL
AUC ([2]; both, human, plasma, po, 50 mg, total plasma acalabrutinib, single oral 50-mg dose, Mild (n = 6), geometric mean (geometric CV%)): 366 ng·h/mL
AUC ([2]; both, human, plasma, po, 50 mg, total plasma acalabrutinib, single oral 50-mg dose, Moderate (n = 6), geometric mean (geometric CV%)): 326 ng·h/mL
Cmax ([2]; both, human, plasma, po, 50 mg, Cmax, total plasma acalabrutinib, single oral 50-mg dose, fasted, Control, normal hepatic function (n = 14), geometric mean (geometric CV%)): 152 ng/mL
Cmax ([2]; both, human, plasma, po, 50 mg, Cmax, total plasma acalabrutinib, single oral 50-mg dose, fasted, Mild, Child-Pugh class A (n = 6), geometric mean (geometric CV%)): 292 ng/mL
Cmax ([2]; both, human, plasma, po, 50 mg, Cmax, total plasma acalabrutinib, single oral 50-mg dose, fasted, Moderate, Child-Pugh class B (n = 6), geometric mean (geometric CV%)): 156 ng/mL
Vd/F [2, 9]: 722 ± 520 L
Vd/F [2, 10]: 471 ± 222 L
Vd/F [2, 11]: 2140 ± 2720 L
half-life [2, 9]: 2.2 ± 0.8 h
half-life [2, 10]: 2.3 ± 0.9 h
half-life [2, 11]: 7.9 ± 12.7 h
Tmax ([2]; both, human, plasma, po, 50 mg, total plasma acalabrutinib, single oral 50-mg dose, Control (n = 14)): 0.6 h
Tmax ([2]; both, human, plasma, po, 50 mg, total plasma acalabrutinib, single oral 50-mg dose, Mild (n = 6)): 0.8 h
Tmax ([2]; both, human, plasma, po, 50 mg, total plasma acalabrutinib, single oral 50-mg dose, Moderate (n = 6)): 1 h
AUC ([2]; human, plasma, oral, 50 mg, LS Mean, plasma acalabrutinib, ANOVA, exponentiated LSM, Severe, n 8): 1170 ng·h/mL
Cmax ([2]; human, plasma, oral, 50 mg, Cmax, LS Mean, plasma acalabrutinib, ANOVA, exponentiated LSM, Severe, n 8): 726 ng/mL
AUC ([2]; human, plasma, po, 50 mg, total plasma acalabrutinib, single oral 50-mg dose, Severe (n = 8), geometric mean (geometric CV%)): 1170 ng·h/mL
Cmax ([2]; human, plasma, po, 50 mg, Cmax, total plasma acalabrutinib, single oral 50-mg dose, fasted, Severe, Child-Pugh class C (n = 8), geometric mean (geometric CV%)): 726 ng/mL
Vd/F [2, 12]: 167 ± 70.3 L
half-life [2, 12]: 2.7 ± 1.1 h
AUC0‐inf GMR: Test/Reference [2, 13]: 146.2%
Cmax GMR: Test/Reference [2, 13]: 191.3%
AUC0‐inf GMR: Test/Reference [2, 14]: 130.5%
Cmax GMR: Test/Reference [2, 14]: 102.2%
AUC0‐inf GMR: Test/Reference [2, 15]: 467.3%
Cmax GMR: Test/Reference [2, 15]: 476.2%
increase of unbound acalabrutinib AUC0‐last compared with control subjects [2, 16]: 3.6 fold
increase of unbound acalabrutinib Cmax compared with control subjects [2, 16]: 3.8 fold
increase of acalabrutinib Cmax compared with control subjects ([2]; single 50-mg dose, mild hepatic impairment): 1.9 fold
increase of acalabrutinib AUC compared with control subjects ([2]; single 50-mg dose, mild hepatic impairment (Child-Pugh class A)): 1.90 fold
difference in acalabrutinib Cmax compared with control subjects ([2]; single 50-mg dose, moderate hepatic impairment): did not result in any appreciable difference
increase of acalabrutinib AUC compared with control subjects ([2]; single 50-mg dose, moderate hepatic impairment (Child-Pugh class B)): 1.48 fold
Cmax ([2]; total plasma acalabrutinib, single oral 50-mg dose, fasted, Moderate, Child-Pugh class B (n = 6), geometric mean (geometric CV%)): 155.7 (246.9) ng/mL
AUC0‐inf ([2]; total plasma acalabrutinib, single oral 50-mg dose, Moderate (n = 6), geometric mean (geometric CV%)): 326.4 (177.9) ng • h/mL
Number (%) of subjects with TEAEs (Safety evaluation; Control (n = 14)): 0
Number (%) of subjects with TEAEs (Safety evaluation; Mild hepatic impairment (n = 6)): 2 (33)
Number (%) of subjects with TEAEs (Safety evaluation; Moderate hepatic impairment (n = 6)): 0
Number (%) of subjects with TEAEs (Safety evaluation; Overall (N = 34)): 3 (9)
Number (%) of subjects with TEAEs (Safety evaluation; Severe hepatic impairment (n = 8)): 1 (13)
tolerability (Safety evaluation; single oral dose of 50 mg, healthy subjects and subjects with mild, moderate, or severe hepatic impairment): well tolerated
deaths, serious AEs, discontinuations due to AEs (Safety evaluation; single oral dose of 50 mg, study 1 and study 2): no deaths, serious AEs, or subject discontinuations due to AEs
fraction unbound [3]: 0.025
free fraction (percentage unbound) (human plasma): 2.5%
clinical margin of safety for the 50‐mg dose, AUC0‐last [4]: ~16 fold
clinical margin of safety for the 50‐mg dose, Cmax [4]: ≈ 7.5 fold
fraction unbound (human serum albumin): 0.063
fraction unbound [5]: 0.589
mean elimination t1/2 [6]: ≈ 1 hour
increase of mean plasma AUC0‐last in the presence of itraconazole [6, 17]: 5.1 fold
increase of mean plasma Cmax in the presence of itraconazole [6, 17]: 3.9 fold
mean AUC0‐last [6, 18]: 3966 ng·h/mL
mean Cmax [6, 18]: 1672 ng/mL
